Consider one compound from ChEMBL document CHEMBL3525967, “In vitro glucuronidation of the antibacterial triclocarban and its oxidative metabolites” (Drug Metab Dispos, 2012).

Series [1] in a line: Drug metabolism in cynomolgus monkey liver microsomes assessed as N'-glucuronide-triclocarban formation incubated for 5 mins prior to UDPGA addition measured after 5 to 30 mins by LC-UV analysis. Format: ADME, Macaca fascicularis. The procedure, abridged:
(§1)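 Microsomes or UGT Supersomes (5 µg protein) were held 15 min on ice with alamethicin in 100 mM potassium phosphate pH 7.4. TCC was added at 10 µM (2% DMSO) with 10 mM MgCl2 and 10 mM saccharolactone, pre-warmed 5 min at 37 °C, then started with UDPGA. Samples at 5, 10, 15 and 30 min were quenched in ACN. Product was read by LC-UV at 265 nm; rate came from regression over time, three incubations.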
In general terms: Liver microsomes are a subcellular fraction often used to study metabolism.

Series [2] concerns the target T1, UDP-glucuronosyltransferase 1A1 (Homo sapiens, UniProt P22309).
T1 sequence (P22309 whole entry): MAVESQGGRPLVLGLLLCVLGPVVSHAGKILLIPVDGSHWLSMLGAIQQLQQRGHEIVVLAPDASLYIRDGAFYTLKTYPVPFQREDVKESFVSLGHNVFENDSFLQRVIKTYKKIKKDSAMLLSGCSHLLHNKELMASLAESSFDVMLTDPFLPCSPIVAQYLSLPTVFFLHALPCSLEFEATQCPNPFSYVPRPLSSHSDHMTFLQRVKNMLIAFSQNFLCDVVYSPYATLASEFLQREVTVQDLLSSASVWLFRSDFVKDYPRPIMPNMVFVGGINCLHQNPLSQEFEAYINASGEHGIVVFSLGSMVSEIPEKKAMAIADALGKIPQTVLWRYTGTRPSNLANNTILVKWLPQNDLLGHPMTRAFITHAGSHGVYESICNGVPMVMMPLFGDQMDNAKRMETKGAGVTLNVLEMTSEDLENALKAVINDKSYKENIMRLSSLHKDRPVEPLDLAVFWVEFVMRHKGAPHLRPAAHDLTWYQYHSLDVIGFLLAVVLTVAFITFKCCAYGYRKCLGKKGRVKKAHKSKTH
The experiment in a line: Drug metabolism assessed as human UGT1A1-mediated N'-glucuronide-triclocarban formation expressed in baculovirus infected insect sf9 cells incubated for 5 mins prior to UDPGA addition measured after 5 to 30 mins by LC-UV analysis. Format: ADME. The procedure, abridged: as §1

Series [3] addresses T2, UDP-glucuronosyltransferase 1A10 (Homo sapiens, UniProt Q9HAW8).
T2 sequence (Q9HAW8 whole entry): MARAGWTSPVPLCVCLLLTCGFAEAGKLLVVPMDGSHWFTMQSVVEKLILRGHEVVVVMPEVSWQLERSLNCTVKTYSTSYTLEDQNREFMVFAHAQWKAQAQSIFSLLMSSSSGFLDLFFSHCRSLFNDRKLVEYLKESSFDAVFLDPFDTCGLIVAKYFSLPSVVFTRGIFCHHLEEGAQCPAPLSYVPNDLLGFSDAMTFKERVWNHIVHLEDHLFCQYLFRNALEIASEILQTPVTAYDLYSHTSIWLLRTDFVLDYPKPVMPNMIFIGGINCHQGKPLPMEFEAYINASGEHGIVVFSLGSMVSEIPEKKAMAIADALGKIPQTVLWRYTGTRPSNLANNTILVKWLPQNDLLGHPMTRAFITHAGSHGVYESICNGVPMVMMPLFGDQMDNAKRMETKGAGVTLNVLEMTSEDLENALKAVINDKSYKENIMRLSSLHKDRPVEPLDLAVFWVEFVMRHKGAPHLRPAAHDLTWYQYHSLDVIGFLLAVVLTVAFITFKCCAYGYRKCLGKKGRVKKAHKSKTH
The experiment in a line: Drug metabolism assessed as human UGT1A10-mediated N'-glucuronide-triclocarban formation expressed in baculovirus infected insect sf9 cells incubated for 5 mins prior to UDPGA addition measured after 5 to 30 mins by LC-UV analysis. Format: ADME. The method in brief:
as §1

For a further series, the system named is Liver microsome. Nature of the series: Drug metabolism in Sprague-Dawley rat liver microsomes assessed as N-glucuronide-triclocarban formation incubated for 5 mins prior to UDPGA addition measured after 5 to 30 mins by LC-UV analysis. Format: ADME. The method in brief:
as §1

Series [4] is described as follows: Drug excretion in Swiss webster mouse urine assessed as 6-O-glucuronide-triclocarban formation at 5 mg/kg, po by LC-MS analysis. Format: ADME, organism-based. Details: dose 5 mg/kg, route oral. The note with it: in vivo. The procedure, abridged:
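Mice were housed two per metabolic cage, with blank urine collected over the 24 h before dosing. TCC was given by oral gavage as a 1 mg/mL solution in 20/80 DMSO/PEG400 (v/v) at 5 mg/kg. Urine was collected at 0-24 h and 24-48 h and analysed by online LC-MS. Values are the mean of two independent experiments.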

Series [5] in a line: Drug excretion in human urine. Format: ADME. Conditions: read-out: Drug excretion.
Series [6] in a line: Drug metabolism in human kidney microsomes assessed as N'-glucuronide-triclocarban formation incubated for 5 mins prior to UDPGA addition measured after 30 mins by LC-UV-ESI-MS/MS analysis. Format: ADME. Conditions: 0.5 h. The method in brief: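 Pooled human kidney or liver microsomes (liver: 25 mixed-gender donors), 5 µg protein, in 200 µL 100 mM potassium phosphate pH 7.4. Alamethicin pre-treated on ice 15 min. Final 10 µM TCC (2% DMSO), with 10 mM MgCl2 and 10 mM saccharolactone, preincubated 5 min at 37 °C. Started with UDPGA (20 mM stock). Sampled at 5, 10, 15 and 30 min into ACN containing 1 µM DCC internal standard.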

Series [7] can be described thus: Drug metabolism in B6C3F1 mouse liver microsomes assessed as N'-glucuronide-triclocarban formation incubated for 5 mins prior to UDPGA addition measured after 30 mins by LC-UV-ESI-MS/MS analysis. Format: ADME. The note with it: 0.5 h. The procedure, abridged: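 TCC was incubated at 10 µM (2% DMSO) in 100 mM phosphate pH 7.4 with alamethicin-treated microsomes or Supersomes, 10 mM MgCl2 and 10 mM saccharolactone. After 5 min pre-incubation at 37 °C, UDPGA was added to start the reaction. Protein was raised up to 2 mg/mL. Samples were quenched in ACN with 1 µM DCC internal standard, centrifuged, and N-glucuronides detected by LC-ESI-MS/MS in SRM mode.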

In series [8] the target is T3, UDP-glucuronosyltransferase 2B15 (Homo sapiens, UniProt P54855).
T3 sequence (P54855 whole entry): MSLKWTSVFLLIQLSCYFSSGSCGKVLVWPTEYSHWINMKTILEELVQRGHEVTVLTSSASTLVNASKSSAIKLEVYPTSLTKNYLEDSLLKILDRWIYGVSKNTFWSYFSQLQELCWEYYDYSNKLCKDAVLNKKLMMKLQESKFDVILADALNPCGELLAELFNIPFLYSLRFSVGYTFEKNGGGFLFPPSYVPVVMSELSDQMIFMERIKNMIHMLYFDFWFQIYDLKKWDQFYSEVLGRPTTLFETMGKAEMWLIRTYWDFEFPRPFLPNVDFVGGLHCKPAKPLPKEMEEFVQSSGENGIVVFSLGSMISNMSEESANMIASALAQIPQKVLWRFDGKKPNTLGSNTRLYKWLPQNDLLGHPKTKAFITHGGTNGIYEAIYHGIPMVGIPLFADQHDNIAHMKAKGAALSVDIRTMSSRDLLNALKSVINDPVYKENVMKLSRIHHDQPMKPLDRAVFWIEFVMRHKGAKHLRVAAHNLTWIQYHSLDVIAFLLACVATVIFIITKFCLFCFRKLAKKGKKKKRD
The experiment in a line: Drug metabolism assessed as human UGT2B15-mediated N-glucuronide-triclocarban formation expressed in baculovirus infected insect sf9 cells incubated for 5 mins prior to UDPGA addition measured after 5 to 30 mins by LC-UV analysis. Format: ADME. The procedure, abridged: as §1

For `O=C(Nc1ccc(Cl)cc1)Nc1ccc(Cl)c(Cl)c1` [TRICLOCARBAN], the Drug metabolism entry in [1] was “metabolite_not_detected”; in [2] it was “metabolite_not_detected”; in series [3] it was “metabolite_not_detected”; with Liver microsome, “metabolite_not_detected”; in series [6], “metabolite_detected”; in [7] it was “metabolite_detected”. The Drug metabolism entry in series [8] is given as “metabolite_not_detected”. For the same compound, the Drug excretion entry in series [4] was “metabolite_detected”. The dose excreted in [5] turned out to be 25%.
